In brackets after ≈: the same amount, converted by molar mass. Activity calls are given as the source filed them. The calls are words filed in the database; no cut-off is given here.
Columns and labels:
[1] = Therapeutic index, ratio of CC50 for human HepG2 cells to MIC for Streptococcus pneumoniae ATCC 49619; assay type: toxicity; conditions: read-out: TI
Pseudomonas aeruginosa = assay: Antibacterial activity against Pseudomonas aeruginosa ATCC 27853 after 20 hrs by CLSI based-broth microdilution method; assay type: functional; conditions: ATCC 27853, 20 h
Acinetobacter baumannii = assay: Antibacterial activity against Acinetobacter baumannii ATCC 19606 after 20 hrs by CLSI based-broth microdilution method; assay type: functional; conditions: ATCC 19606 = CIP 70.34 = JCM 6841, 20 h
Enterobacter cloacae = assay: Antibacterial activity against Enterobacter cloacae ATCC 13047 after 20 hrs by CLSI based-broth microdilution method; assay type: functional; conditions: subsp. cloacae ATCC 13047, 20 h
Klebsiella pneumoniae = assay: Antibacterial activity against Klebsiella pneumoniae ATCC 700603 after 20 hrs by CLSI based-broth microdilution method; assay type: functional; conditions: ATCC 700603, 20 h
[2] = Therapeutic index, ratio of CC50 for human A549 cells to MIC for Streptococcus pneumoniae ATCC 49619; assay type: toxicity; conditions: read-out: TI
A549 = assay: Cytotoxicity against human A549 cells after 48 to 72 hrs by MTT assay; assay type: cell-based
HepG2 = assay: Cytotoxicity against human HepG2 cells after 48 to 72 hrs by MTT assay; assay type: cell-based
Escherichia coli = assay: Antibacterial activity against Escherichia coli ATCC 25922 after 20 hrs by CLSI based-broth microdilution method; assay type: functional; conditions: ATCC 25922, 20 h
Streptococcus pneumoniae [3] = assay: Antibacterial activity against Streptococcus pneumoniae ATCC 49619 after 20 hrs by CLSI based-broth microdilution method; assay type: functional; conditions: ATCC 49619, 20 h
[4] = Haemolytic activity in human erythrocytes at 0.1 to 10 ug/ml relative to control; assay type: ADME, cell-based, Erythrocyte; conditions: read-out: Activity
Method in brief: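 Human erythrocytes washed in 150 mM NaCl, resuspended in PBS pH 7.4 (2% blood); compound at final 0.1, 1 and 10 μg/mL (0.5% DMSO) for 45 min at 37 °C, n = 6; spun at 500g, 4 °C; supernatant absorbance read at 540 nm; 1% Triton X-100 as positive and PBS as negative control; % lysis calculated.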

Staphylococcus aureus [5] = assay: Antibacterial activity against Staphylococcus aureus ATCC 29213 after 20 hrs by CLSI based-broth microdilution method; assay type: functional; conditions: ATCC 29213, 20 h
Staphylococcus aureus [6] = assay: Antibacterial activity against Staphylococcus aureus ATCC 25923 after 20 hrs by CLSI based-broth microdilution method; assay type: functional; conditions: ATCC 25923, 20 h
Enterococcus faecalis = assay: Antibacterial activity against Enterococcus faecalis ATCC 19433 after 20 hrs by CLSI based-broth microdilution method; assay type: functional; conditions: ATCC 19433, 20 h
[7] = system: Staphylococcus saprophyticus; assay: Antibacterial activity against Staphylococcus saprophyticus ATCC 15305 after 20 hrs by CLSI based-broth microdilution method; assay type: functional; conditions: subsp. saprophyticus ATCC 15305, 20 h
[8] = system: Staphylococcus epidermidis; assay: Antibacterial activity against Staphylococcus epidermidis ATCC 12228 after 20 hrs by CLSI based-broth microdilution method; assay type: functional; conditions: ATCC 12228, 20 h
[9] = Apparent permeability across apical to basolateral membrane in human Caco2 cells at 10 ug/ml by LC-MS/MS analysis; assay type: ADME, cell-based; conditions: Caco-2
Method in brief: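 Caco-2 monolayers grown 21–28 days on Transwell polycarbonate membranes, TEER ≥165 Ω cm2; preincubated 20 min at 37 °C in transport buffer; apical-to-basolateral transport only, pH 7.4 on both sides; receiver sampled over time under sink conditions; concentrations measured by LC–MS/MS.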

Streptococcus agalactiae = assay: Antibacterial activity against Streptococcus agalactiae ATCC 12386 after 20 hrs by CLSI based-broth microdilution method; assay type: functional; conditions: ATCC 12386, 20 h
[10] = Inhibition of N-terminal SmBiT-fused Bacillus subtilis RNAP subunit beta' CH region expressed in Escherichia coli BL21(DE3)pLysS interaction with C- terminal LgBiT-fused Bacillus subtilis RNA polymerase sigma factor SigA expressed in Escherichia coli BL21(DE3)pLysS preincubated for 10 mins followed by RNA polymerase sigma factor SigA addition and measured after 10 mins by nano-glo luciferase assay
Method in brief: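 Split-luciferase complementation in PBS: N-SmBiT-CH (2.5 μM stock) mixed with compound at desired concentrations, 10 min at 37 °C. C-LgBiT-σA (2.5 μM stock) then added, another 10 min at 37 °C. Equal volume of Nano-Glo substrate added and luminescence read. No-drug control included. Run in triplicate with technical repeats.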

Streptococcus pyogenes = assay: Antibacterial activity against Streptococcus pyogenes ATCC 19615 after 20 hrs by CLSI based-broth microdilution method; assay type: functional; conditions: ATCC 19615, 20 h
Streptococcus pneumoniae [11] = assay: Antibacterial activity against Streptococcus pneumoniae ATCC 49619 after 16 to 20 hrs by CLSI based-broth microdilution method; assay type: functional
Staphylococcus aureus [12] = assay: Effect on total RNA level in Staphylococcus aureus ATCC 29213 at 1/4 to 1/8 times MIC by fluorimetric method; assay type: functional
[13] = Inhibition of Escherichia coli RNAP/sigma-70 protein-protein interaction assessed as reduction in RNA synthesis preincubated for 10 mins followed by sigma-70/DNA template/AGU/ApU/alpha [32P]GTP addition and measured after 10 mins by phosphorimaging analysis
Streptococcus pneumoniae [14] = assay: Antibacterial activity against Streptococcus pneumoniae ATCC 49619 assessed as reduction in pneumolysin release at 0.25 to 0.5 times MIC incubated for 16 to 20 hrs by Western blot analysis; assay type: functional, organism-based
Method in brief: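 Overnight static culture in brain–heart infusion broth, with or without serially diluted compound; rifampicin and ceftriaxone controls at twofold dilutions from 2 to 0.002 μg/mL; untreated control. […] Western blot probed with rabbit polyclonal anti-pneumolysin (1:1000) and HRP anti-rabbit secondary, ECL chemiluminescence; band intensity normalized to untreated control.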

Row | Compound | MIC (Pseudomonas aeruginosa) [µg/mL] | MIC (Acinetobacter baumannii) [µg/mL] | MIC (Enterobacter cloacae) [µg/mL] | MIC (Klebsiella pneumoniae) [µg/mL] | MIC (Escherichia coli) [µg/mL] | MIC (Streptococcus pneumoniae [3]) [µg/mL] | MIC (Staphylococcus aureus [5]) [µg/mL] | MIC (Staphylococcus aureus [6]) [µg/mL] | MIC (Enterococcus faecalis) [µg/mL] | MIC [7] [µg/mL] | MIC [8] [µg/mL] | MIC (Streptococcus agalactiae) [µg/mL] | IC50 [10] [µM] | MIC (Streptococcus pyogenes) [µg/mL] | other results
1 | O=C(O)c1ccc(Br)c(NCc2ccc(Sc3ccc(Cl)c(Cl)c3)c([N+](=O)[O-])c2)c1 | > 256 | > 256 | > 256 | > 256 | > 256 | 4 (≈ 7.57 µM) |  |  |  |  |  |  |  |  | selectivity ratio [1]: 24; selectivity ratio [2]: 18; CC50 (A549): 67.7 µM; CC50 (HepG2): 92.6 µM
2 | O=C(O)c1ccccc1NCc1ccc(Sc2ccc(Cl)c(Cl)c2)c([N+](=O)[O-])c1 | > 256 | > 256 | > 256 | > 256 | > 256 |  | 4 (≈ 8.9 µM) | 8 (≈ 17.8 µM) | 8 (≈ 17.8 µM) | 4 (≈ 8.9 µM) | 4 (≈ 8.9 µM) | 4 (≈ 8.9 µM) | 11.6 | 4 (≈ 8.9 µM) | hemolysis [4]: < 10%; selectivity ratio [1]: 38; selectivity ratio [2]: 57; Papp A→B at 10 ug/ml [9]: 36.2 ×10⁻⁶ cm/s; CC50 (A549): 252 µM; CC50 (HepG2): 170 µM
3 | Nc1cccc(Sc2ccc(C(=O)c3ccccc3C(=O)O)cc2[N+](=O)[O-])c1 | > 256 | > 256 | > 256 | > 256 | > 256 |  |  |  |  |  |  |  |  |  | MIC (Streptococcus pneumoniae [11]): 64 µg/mL (≈ 162 µM)
4 | O=C(O)c1ccccc1C(=O)c1ccc(Sc2ccc(Cl)c(Cl)c2)cc1 | > 256 | > 256 | > 256 | > 256 | > 256 | 16 (≈ 39.7 µM) |  |  |  |  |  |  | 67 |  | 
5 | Nc1ccc(Sc2ccc(C(=O)c3ccccc3C(=O)O)cc2[N+](=O)[O-])cc1 | > 256 | > 256 | > 256 | > 256 | > 256 |  |  |  |  |  |  |  |  |  | MIC (Streptococcus pneumoniae [11]): 128 µg/mL (≈ 325 µM)
6 | O=C(O)c1ccccc1C(=O)c1ccc(Sc2ccc(Cl)c(Cl)c2)c([N+](=O)[O-])c1 | > 256 | > 256 | > 256 | > 256 | > 256 |  | 16 (≈ 35.7 µM) | 16 (≈ 35.7 µM) | 32 (≈ 71.4 µM) | 32 (≈ 71.4 µM) | 16 (≈ 35.7 µM) | 16 (≈ 35.7 µM) |  | 16 (≈ 35.7 µM) | hemolysis [4]: < 10%; MIC (Staphylococcus aureus [12]): > 256 µg/mL; IC50 [13]: 20.4 µM; selectivity ratio [1]: 7; selectivity ratio [2]: 9; Papp A→B at 10 ug/ml [9]: 35 ×10⁻⁶ cm/s; CC50 (A549): 76.7 µM; MIC (Streptococcus pneumoniae [11]): 8 µg/mL (≈ 17.8 µM); CC50 (HepG2): 63.8 µM
7 | Nc1ccccc1Sc1ccc(C(=O)Nc2ccc(C(=O)O)cc2)cc1[N+](=O)[O-] | > 256 | > 256 | > 256 | > 256 | > 256 | 256 (≈ 625 µM) |  |  |  |  |  |  | 97 |  | 
8 | CN[C@H](CC(C)C)C(=O)N[C@H]1C(=O)N[C@@H](CC(N)=O)C(=O)N[C@H]2C(=O)N[C@H]3C(=O)N[C@H](C(=O)N[C@H](C(=O)O)c4cc(O)cc(O)c4-c4cc3ccc4O)[C@H](O)c3ccc(c(Cl)c3)Oc3cc2cc(c3O[C@@H]2O[C@H](CO)[C@@H](O)[C@H](O)[C@H]2O[C@H]2C[C@](C)(N)[C@H](O)[C@H](C)O2)Oc2ccc(cc2Cl)[C@H]1O [VANCOMYCIN] |  |  |  |  |  | 1 (≈ 0.69 µM) |  |  | 1 (≈ 0.69 µM) | 1 (≈ 0.69 µM) |  | 1 (≈ 0.69 µM) |  | 1 (≈ 0.69 µM) | 
9 | Nc1cc(Cl)ccc1Sc1ccc(C(=O)c2ccccc2C(=O)O)cc1[N+](=O)[O-] | > 256 | > 256 | > 256 | > 256 | > 256 |  |  |  |  |  |  |  |  |  | MIC (Streptococcus pneumoniae [11]): 64 µg/mL (≈ 149 µM)
10 | CO/N=C(\C(=O)N[C@@H]1C(=O)N2C(C(=O)O)=C(CSc3nc(=O)c(O)nn3C)CS[C@H]12)c1csc(N)n1 |  |  |  |  |  |  |  |  |  |  |  |  |  |  | Activity (Streptococcus pneumoniae [14]): inactive
11 | O=C(O)c1c(Cl)cccc1NCc1ccc(Sc2ccc(Cl)c(Cl)c2)c([N+](=O)[O-])c1 | > 256 | > 256 | > 256 | > 256 | > 256 |  | 8 (≈ 16.5 µM) | 8 (≈ 16.5 µM) | 8 (≈ 16.5 µM) | 8 (≈ 16.5 µM) | 4 (≈ 8.27 µM) | 4 (≈ 8.27 µM) | 25.1 | 2 (≈ 4.13 µM) | selectivity ratio [1]: 12; selectivity ratio [2]: 11; CC50 (A549): 93.3 µM; CC50 (HepG2): 97.7 µM
12 | O=C(O)c1cccc(NCc2ccc(Sc3ccc(Cl)c(Cl)c3)c([N+](=O)[O-])c2)c1 | > 256 | > 256 | > 256 | > 256 | > 256 |  | 8 (≈ 17.8 µM) | 8 (≈ 17.8 µM) | 8 (≈ 17.8 µM) | 8 (≈ 17.8 µM) | 8 (≈ 17.8 µM) | 8 (≈ 17.8 µM) | 42.9 | 8 (≈ 17.8 µM) | 
13 | CO[C@H]1/C=C/O[C@@]2(C)Oc3c(C)c(O)c4c(O)c(c(/C=N/N5CCN(C)CC5)c(O)c4c3C2=O)NC(=O)/C(C)=C\C=C\[C@H](C)[C@H](O)[C@@H](C)[C@@H](O)[C@@H](C)[C@H](OC(C)=O)[C@@H]1C [RIFAMPIN] |  |  |  |  |  | 0.0625 (≈ 0.0759 µM) | 0.03 (≈ 0.0365 µM) | 0.01 (≈ 0.0122 µM) | 4 (≈ 4.86 µM) | 0.03 (≈ 0.0365 µM) | 0.03 (≈ 0.0365 µM) | 0.03 (≈ 0.0365 µM) |  | 0.03 (≈ 0.0365 µM) | Activity (Streptococcus pneumoniae [14]): Active
14 | Nc1ccccc1Sc1ccc(C(=O)c2ccccc2C(=O)O)cc1[N+](=O)[O-] | > 256 | > 256 | > 256 | > 256 | > 256 |  | > 256 | > 256 | 256 (≈ 649 µM) | 256 (≈ 649 µM) | > 256 | > 256 |  | 256 (≈ 649 µM) | 
15 | O=C(O)c1ccccc1C(=O)c1ccc(Nc2cccc(Cl)c2)c([N+](=O)[O-])c1 | > 256 | > 256 | > 256 | > 256 | > 256 | 256 (≈ 645 µM) |  |  |  |  |  |  |  |  | 
16 | O=C(O)c1ccc(Cl)c(NCc2ccc(Sc3ccc(Cl)c(Cl)c3)c([N+](=O)[O-])c2)c1 | > 256 | > 256 | > 256 | > 256 | > 256 |  | 8 (≈ 16.5 µM) | 8 (≈ 16.5 µM) | 4 (≈ 8.27 µM) | 4 (≈ 8.27 µM) | 4 (≈ 8.27 µM) | 4 (≈ 8.27 µM) | 15 | 4 (≈ 8.27 µM) | hemolysis [4]: < 10%; selectivity ratio [1]: 27; selectivity ratio [2]: 28; CC50 (A549): 116 µM; CC50 (HepG2): 110 µM
17 | Nc1ccccc1Sc1ccc(CNc2cccc(C(=O)O)c2)cc1[N+](=O)[O-] | > 256 | > 256 | > 256 | > 256 | > 256 | 64 (≈ 162 µM) |  |  |  |  |  |  |  |  | 
